According to publication PMC5768141 (Journal of natural products, 2017):

Assays:
[1] = test system: OVCAR3 human ovarian cancer cells; test: Cell viability assay; assay type: cell-based; details: OVCAR-3, 72 h, read-out: IC50 against OVCAR3
[2] = test system: OVCAR8 cells; test: Cell viability assay; assay type: cell-based; details: Homo sapiens, OVCAR-8, 72 h, read-out: IC50 against OVCAR8
[3] = test system: MOE^LOW murine oviductal epithelial cells; test: Cell viability assay; assay type: cell-based; details: Mus musculus, 72 h, read-out: IC50 against MOE^LOW
[4] = test system: MOE^HIGH murine oviductal epithelial cells; test: Cell viability assay; assay type: cell-based; details: Mus musculus, 72 h, read-out: IC50 against MOE^HIGH
[5] = test system: Na^+/K^+-ATPase (adenosine 5′-triphosphatase from porcine cerebral cortex); test: Na^+/K^+-ATPase activity assay; assay type: biochemical; details: various concentrations, 15 min at 37 °C
Outline: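 The Na+/K+-ATPase from porcine cerebral cortex, in assay buffer, was mixed with DMSO or test compound in DMSO, and ATP was added to start the reaction. After 15 min at 37 °C, ADP-Glo reagent stopped the reaction and depleted ATP over 40 min at room temperature. Detection reagent then converted ADP to ATP over 60 min, and ATP was read by luciferin/luciferase luminescence.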

[6] = test system: OVCAR3 cells; test: Clonogenic assay; assay type: cell-based, human; details: OVCAR3, 21 days, treated every three days
Outline: (§1)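 Cells in RPMI 1640 with 10% FBS were plated at 200 cells per 60 mm dish and grown 21 days. Test compound or solvent control was given every three days. Colonies were fixed with 4% (w/v) paraformaldehyde, stained with 0.04% (w/v) crystal violet for 30 min at room temperature, imaged and counted by image analysis. Three biological replicates.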

[7] = test system: OVSAHO cells; test: Clonogenic assay; assay type: cell-based, human; details: 21 days, treated every three days
Outline: as §1

[8] = test system: OVCAR3 cells; test: Soft agar colony formation assay; assay type: cell-based, human; details: OVCAR3, 21 days, vs DMSO control
Outline: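 OVCAR3 cells, cultured in RPMI 1640 with 10% FBS, were suspended at 1.5 × 10^4 cells in 0.35% w/v top agar over a 0.5% w/v base agar layer. They were grown 21 days with the medium changed every three days. Colonies were imaged by microscopy and counted by image analysis. Three biological replicates.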

[9] = test system: OVSAHO cells; test: Soft agar colony formation assay; assay type: cell-based, human; details: 21 days, vs DMSO control
Outline: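 OVSAHO cells (1.5 × 104) suspended in 0.35% w/v agar over a 0.5% w/v base agar layer, with test compound or solvent control. Grown 21 days with medium changed every three days. Colonies imaged by microscopy and counted by image analysis; three biological replicates.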

[10] = test system: OVCAR3 cells; test: Cell cycle assay; assay type: cell-based, human; details: OVCAR3, 72 h
[11] = test system: OVCAR3 cells; test: Immunoblot analysis with densitometry; assay type: cell-based, human; details: for ERK activation (phosphorylated ERK) / p53 expression: OVCAR3, 100 nM; for p53 expression: 72 h; for Bcl-xL expression / Cleaved PARP level / Cleaved caspase 3 level / Mcl-1 expression / p21 protein expression: OVCAR3, western blot densitometry
Outline: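 OVCAR3 cells exposed to test compound (100 nM, 72 h). Lysed in RIPA buffer on ice for 15 min, then spun at 14,000 g, 4 °C, 15 min. Protein quantified by BCA; 25 μg per lane run on SDS-PAGE and transferred to PVDF. Blocked in 5% milk/TBST for 1 h at RT, primary antibody overnight at 4 °C, secondary 30 min. Chemiluminescent detection, ImageJ densitometry, n = 3.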

[12] = test system: OVSAHO cells; test: Immunoblot analysis with densitometry; assay type: cell-based, human; details: for ERK activation (phosphorylated ERK): 100 nM; for p21 protein expression: western blot; for Cleaved PARP expression level: western blot densitometry
[13] = test system: OVCA432 cells; test: Immunoblot analysis; assay type: cell-based, human
[14] = test system: OVCAR3 ovarian cancer cells; details: cited from earlier work
[15] = test system: MDA-MB-231 breast cancer cells; details: cited from earlier work
[16] = test system: HT-29 colon cancer cells; details: cited from earlier work
[17] = test system: KB nasopharyngeal cells; details: cited from earlier work
[18] = test system: normal human colon CCD-112CoN cells; details: cited from earlier work
[19] = test system: normal human peripheral blood mononuclear cells; details: cited from earlier work
[20] = test system: hERG channels; details: cited from earlier work

In the case of `CO[C@H]1[C@H](O[C@H]2CC[C@]3(C=O)[C@H]4CC[C@]5(C)[C@@H](C6=CC(=O)OC6)CC[C@]5(O)[C@@H]4CC[C@]3(O)C2)O[C@H](C)[C@H](O)[C@@H]1OC` [(+)-strebloside, (+)-Strebloside], the IC50 [1] is reported as 0.134 µM, the IC50 [2] is reported as 0.0911 µM and the IC50 [3] is reported as greater than 50 µM. The IC50 [4] was greater than 50 µM, the “Inhibition of Na^+/K^+-ATPase activity” value [5] was “inhibited Na^+/K^+-ATPase activity in a concentration-dependent manner” and the 2D colony formation [6] was “neither OVCAR3 nor OVSAHO cells formed colonies”. For the same compound, the 2D colony formation [7] was “neither OVCAR3 nor OVSAHO cells formed colonies”, the “Soft agar colony formation (anchorage-independent growth)” value [8] was “formed significantly less soft agar colonies than a DMSO control” and the “Soft agar colony formation (anchorage-independent growth)” value [9] was “no difference was detected”. The Cell cycle distribution [10] was “induced an accumulation of cells in the G2/M phase”, the “ERK activation (phosphorylated ERK)” value [11] was “induced activation of ERK” and the p53 expression [11] was “disappearance of p53”. For the same compound, the Bcl-xL expression [11] was “decrease in Bcl-xL after treatment was not statistically significant”, the “Cleaved PARP level” value [11] was “significantly higher levels of cleaved PARP” and the “Cleaved caspase 3 level” value [11] was “significant increase in cleaved caspase 3”. The Mcl-1 expression [11] was “expressed less Mcl-1 than control cells”, the p21 protein expression [11] was “expressed more p21 protein than the control” and the “ERK activation (phosphorylated ERK)” value [12] was “induced activation of ERK”. For the same compound, the p21 protein expression [12] was “significant increase in p21 expression”, the “Cleaved PARP expression level” value [12] was “higher than the levels in control cells” and the p53 expression [13] was “decreased expression of p53”. For the same compound, the “In vivo potency in hollow fiber assay” value [14] was “significant potency in vivo”, the “In vivo potency in hollow fiber assay” value [15] was “significant potency in vivo” and the Cytotoxicity [16] was “potent cytotoxicity”. For the same compound, the Cytotoxicity [17] was “potent cytotoxicity”, the “Toxicity compared with digoxin” value [18] was “not as toxic as digoxin” and the “Toxicity compared with digoxin” value [19] was “not as toxic as digoxin”.

For `C[C@H]1O[C@@H](O[C@H]2[C@@H](O)C[C@H](O[C@H]3[C@@H](O)C[C@H](O[C@H]4CC[C@@]5(C)[C@H](CC[C@@H]6[C@@H]5CC[C@]5(C)[C@@H](C7=CC(=O)OC7)CC[C@]65O)C4)O[C@@H]3C)O[C@@H]2C)C[C@H](O)[C@@H]1O` [digitoxin, reference compound], the IC50 [3] was greater than 50 µM, the IC50 [4] was greater than 50 µM and the Cell cycle distribution [10] was “accumulation of cells in the G2/M phase”. For the same compound, the “ERK activation (phosphorylated ERK)” value [11] was “induced activation of ERK”, the p53 expression [11] was “disappearance of p53” and the Bcl-xL expression [11] was “decrease in Bcl-xL after treatment was not statistically significant”. The “Cleaved PARP level” value [11] was “significantly higher levels of cleaved PARP”, the “Cleaved caspase 3 level” value [11] was “significant increase in cleaved caspase 3” and the Mcl-1 expression [11] was “expressed less Mcl-1 than control cells”. For the same compound, the p21 protein expression [11] was “expressed more p21 protein than the control”, the “ERK activation (phosphorylated ERK)” value [12] was “induced activation of ERK” and the p21 protein expression [12] was “significant increase in p21 expression”. For the same compound, the “Cleaved PARP expression level” value [12] was “higher than the levels in control cells”, the p53 expression [13] was “decreased expression of p53” and the “Interaction with hERG channels and hERG trafficking” value [20] was “reported to interact with hERG channels and hERG trafficking”.
